In ChEMBL document CHEMBL1145965, “4-Substituted 4-hydroxycyclohexa-2,5-dien-1-ones with selective activities against colon and renal cancer cell lines” (J Med Chem, 2003):

Assays:
[1] = test system: 786-0; test: Concentration of compound that cause 50% cytotoxicity of 786-0 renal cancer cell line; assay type: functional; conditions: Homo sapiens, read-out: Log LC50 (the source's name) (converted)
Summary of the method: (§1)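 NCI 60-cell-line panel screen. Each line was seeded in 96-well plates at a density set by its growth characteristics and incubated drug-free for 24 h. Test agents were then added at five 10-fold dilutions, with a top concentration of 100 μM.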

[2] = test system: A549; test: Inhibitory activity against A549 lung adenocarcinoma cell line; assay type: functional, cell-based; conditions: Homo sapiens
Summary of the method: (§2)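 Cells grown in RPMI 1640 with 2 mM L-glutamine and 10% fetal calf serum, 37 °C, 5% CO2. Seeded at 5 × 10³ per well, 24 h adherence, then drug 0.1 nM–100 μM final (n = 8; DMSO stocks, dilutions in medium) for 72 h.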

[3] = test system: A498; test: Concentration of compound that cause 50% cytotoxicity of A498 renal cancer cell line; assay type: functional; conditions: Homo sapiens, read-out: Log LC50 (the source's name) (converted); summary of the method: as §1
[4] = test system: Panel NCI-60 (60 carcinoma cell lines); test: In vitro mean growth inhibitory activity against 60-cell panel; assay type: functional; conditions: Homo sapiens
[5] = test system: Panel NCI-60 (60 carcinoma cell lines); test: In vitro mean growth lethal concentration in colon subpanel against 60-cell panel; assay type: functional; conditions: Homo sapiens, read-out: Mean LC50
[6] = test system: Panel NCI-60 (60 carcinoma cell lines); test: In vitro mean growth lethal concentration in renal subpanel against 60-cell panel; assay type: functional; conditions: Homo sapiens, read-out: Mean LC50
[7] = test system: ACHN; test: Concentration of compound that cause 50% cytotoxicity of ACHN renal cancer cell line; assay type: functional; conditions: Homo sapiens, read-out: Log LC50 (the source's name) (converted); summary of the method: as §1
[8] = test system: A549; test: Concentration of compound that cause 50% cytotoxicity of A549/ATCC non small cell lung cancer cell line; assay type: functional; conditions: Homo sapiens, read-out: Log LC50 (the source's name) (converted); summary of the method: as §1
[9] = test system: ACHN; test: In vitro lethal concentration against most sensitive ACHN cell line; assay type: functional; conditions: Homo sapiens, read-out: LC50 (the source's name)
[10] = test system: BT-549; test: Concentration of compound that cause 50% cytotoxicity of BT-549 breast cancer cell line; assay type: functional; conditions: Homo sapiens, read-out: Log LC50 (the source's name) (converted); summary of the method: as §1
[11] = test system: CCRF-CEM; test: Concentration of compound that cause 50% cytotoxicity of CCRF-CEM leukemia cell line; assay type: functional; conditions: Homo sapiens, read-out: Log LC50 (the source's name) (converted); summary of the method: as §1
[12] = test system: CAKI-1; test: Concentration of compound that cause 50% cytotoxicity of CAKI-1 renal cancer cell line; assay type: functional; conditions: Homo sapiens, read-out: Log LC50 (the source's name) (converted); summary of the method: as §1
[13] = test system: COLO 205; test: Concentration of compound that cause 50% cytotoxicity of COLO 205 colon cancer cell line; assay type: functional; conditions: Homo sapiens, read-out: Log LC50 (the source's name) (converted); summary of the method: as §1
[14] = test system: HCT-116; test: In vitro lethal concentration against most sensitive colon HCT116 cell line; assay type: functional; conditions: Homo sapiens, read-out: LC50 (the source's name)
[15] = test system: SW-620; test: In vitro lethal concentration against least sensitive colon SW-620 cell line; assay type: functional; conditions: Homo sapiens, read-out: LC50 (the source's name)
[16] = test system: DU-145; test: Concentration of compound that cause 50% cytotoxicity of DU-145 prostate cancer cell line; assay type: functional; conditions: Homo sapiens, read-out: Log LC50 (the source's name) (converted); summary of the method: as §1
[17] = test system: EKVX; test: Concentration of compound that cause 50% cytotoxicity of EKVX non small cell lung cancer cell line; assay type: functional; conditions: Homo sapiens, read-out: Log LC50 (the source's name) (converted); summary of the method: as §1
[18] = test system: HCT-116; test: Concentration of compound that cause 50% cytotoxicity of HCT116 colon cancer cell line; assay type: functional; conditions: Homo sapiens, read-out: Log LC50 (the source's name) (converted); summary of the method: as §1
[19] = test system: HCT-15; test: Concentration of compound that cause 50% cytotoxicity of HCT-15 colon cancer cell line; assay type: functional; conditions: Homo sapiens, read-out: Log LC50 (the source's name) (converted); summary of the method: as §1
[20] = test system: HOP-62; test: Concentration of compound that cause 50% cytotoxicity of HOP-62 non small cell lung cancer cell line; assay type: functional; conditions: Homo sapiens, read-out: Log LC50 (the source's name) (converted); summary of the method: as §1
[21] = test system: HCT-116; test: Inhibitory activity against HCT116 colon cancer cell line; assay type: functional, cell-based; conditions: Homo sapiens; summary of the method: as §2
[22] = test system: HT-29; test: Inhibitory activity against HT-29 colon cancer cell line; assay type: functional, cell-based; conditions: Homo sapiens; summary of the method: as §2
[23] = test system: HT-29; test: Concentration of compound that cause 50% cytotoxicity of HT-29 colon cancer cell line; assay type: functional; conditions: Homo sapiens, read-out: Log LC50 (the source's name) (converted); summary of the method: as §1
[24] = test system: HCC 2998; test: Concentration of compound that cause 50% cytotoxicity of HCC2998 colon cancer cell line; assay type: functional; conditions: Homo sapiens, read-out: Log LC50 (the source's name) (converted); summary of the method: as §1
[25] = test system: HL-60; test: Concentration of compound that cause 50% cytotoxicity of HL-60(TB) leukemia cell line; assay type: functional; conditions: Homo sapiens, read-out: Log LC50 (the source's name) (converted); summary of the method: as §1
[26] = test system: Hs-578T; test: Concentration of compound that cause 50% cytotoxicity of Hs 578.T breast cancer cell line; assay type: functional; conditions: Homo sapiens, read-out: LC50 (the source's name); summary of the method: as §1
[27] = test system: HOP-92; test: Concentration of compound that cause 50% cytotoxicity of HOP-92 non small cell lung cancer cell line; assay type: functional; conditions: Homo sapiens, read-out: Log LC50 (the source's name) (converted); summary of the method: as §1
[28] = test system: K562; test: Concentration of compound that cause 50% cytotoxicity of K-562 leukemia cell line; assay type: functional; conditions: Homo sapiens, read-out: LC50 (the source's name); summary of the method: as §1
[29] = test system: KM12; test: Concentration of compound that cause 50% cytotoxicity of KM12 colon cancer cell line; assay type: functional; conditions: Homo sapiens, read-out: Log LC50 (the source's name) (converted); summary of the method: as §1
[30] = test system: M14; test: Concentration of compound that cause 50% cytotoxicity of M14 melanoma cell line; assay type: functional; conditions: Homo sapiens, read-out: Log LC50 (the source's name) (converted); summary of the method: as §1
[31] = test system: LOX IMVI; test: Concentration of compound that cause 50% cytotoxicity of LOX IMVI melanoma cell line; assay type: functional; conditions: Homo sapiens, read-out: Log LC50 (the source's name) (converted); summary of the method: as §1
[32] = test system: MDA-MB-435; test: Concentration of compound that cause 50% cytotoxicity of MDA-MB-435 breast cancer cell line; assay type: functional; conditions: Homo sapiens, read-out: Log LC50 (the source's name) (converted); summary of the method: as §1

Compound `O=C1C=CC(O)(c2nc3ccccc3s2)C=C1` has a CC50 [1] of 1.05 µM, an IC50 [2] of 2.35 µM and a CC50 [3] of 8.51 µM. The GI50 [4] was 0.23 µM, the CC50 [5] was 1.76 µM and the CC50 [6] was 1.57 µM. The CC50 [7] was 2.75 µM, the CC50 [8] was 43.7 µM and the CC50 [9] was 0.69 µM. For the same compound, the CC50 [10] was 4.79 µM, the CC50 [11] was 2.57 µM and the CC50 [12] was 1.35 µM. The CC50 [13] was 5.13 µM, the CC50 [14] was 0.43 µM and the CC50 [15] was greater than 100 µM. The CC50 [16] was 3.39 µM, the CC50 [17] was 5.75 µM and the CC50 [18] was 0.468 µM. For the same compound, the CC50 [19] was 2.45 µM, the CC50 [20] was 12.6 µM and the IC50 [21] was 0.04 µM. For the same compound, the IC50 [22] was 0.38 µM, the CC50 [23] was 0.692 µM and the CC50 [24] was 0.977 µM. The CC50 [25] was 0.741 µM, the CC50 [26] was greater than 4 µM and the CC50 [27] was 3.72 µM. For the same compound, the CC50 [28] was greater than 4 µM, the CC50 [29] was 4.37 µM and the CC50 [30] was 5.25 µM. The CC50 [31] was 3.8 µM and the CC50 [32] was 1.51 µM.
